In ChEMBL document CHEMBL1155001, “Design, synthesis of novel peptidomimetic derivatives of 4-HPR for rhabdoid tumors” (Bioorg Med Chem Lett, 2008):

Legend:
Type in all cases: functional, cell-based
[1] = Cytotoxicity against INI1 gene deficient human MON cells assessed as cell survival after 3 days by MTS assay; settings: 72 h
Method in brief: (§1)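 INI1-deficient MON rhabdoid tumor cells were grown in RPMI 1640 with 10% FBS, 2 mM L-glutamine, penicillin and streptomycin at 37 °C in 5% CO2. Survival was read by MTS after 3 days. Relative IC50 was taken from a sigmoidal variable-slope fit of % inhibition vs log concentration.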

[2] = test system: G-401; assay: Cytotoxicity against human G401 cells assessed as cell survival after 3 days by MTS assay; settings: G-401, 72 h
[3] = Cytotoxicity against human MON cells assessed as cell survival after 3 days by MTS assay; settings: 72 h; method in brief: as §1
[4] = Cytotoxicity against human STM cells assessed as cell survival after 3 days by MTS assay; settings: 72 h

Structure (SMILES) | IC50 [1] [µM] | IC50 [2] [µM] | IC50 [3] [µM] | IC50 [4] [µM]
CCC1=C(C)/C(=C/c2ccc(C(=O)Nc3ccc(O)c(Cl)c3)cc2)CCC1(C)C | 10.4 | – | – | –
CCC1=C(C)/C(=C/c2ccc(C(=O)Nc3ccc(O)c(F)c3)cc2)CCC1(C)C | 12.9 | – | – | –
CCC1=C(C)/C(=C/c2ccc(C(=O)Nc3ccc(O)c(I)c3)cc2)CCC1(C)C | 3.15 | – | – | –
CCC1=C(C)/C(=C/c2ccc(C(=O)Nc3ccc(O)cc3O)cc2)CCC1(C)C | 47.2 | – | – | –
CCC1=C(C)/C(=C/c2ccc(C(=O)O)cc2)CCC1(C)C | > 50 | – | – | –
CCC1=C(C)/C(=C/c2ccc(C(=O)Nc3ccc(CO)cc3)cc2)CCC1(C)C | 29.1 | – | – | –
CC1=C(/C=C/C(C)=C/C=C/C(C)=C/C(=O)Nc2ccc(O)cc2)C(C)(C)CCC1 [FENRETINIDE] | 14.7 | 5 | 12 | 5
